Assay results from ChEMBL document CHEMBL4513216, “Probing the Open Global Health Chemical Diversity Library for Multistage-Active Starting Points for Next-Generation Antimalarials” (ACS Infect Dis, 2020).

experiment: Toxicity liver stage against HepG2, at 10uM; type: cell-based; set-up: test concentration 10 uM, cell line HepG2-A16-CD81EGFP; details: human, HepG2-A16-CD81EGFP cells; read-out: INHIBITION
Summary of the method: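 Uninfected HepG2-A16-CD81EGFP cells, 3 × 10^3 per well, 1536-well, plated on prespotted compound at 10 μM final, parasite-free screening media added to match infected plates; puromycin 10 μM positive, DMSO 0.5% negative; run in parallel with 48 h PbLuc assay at 37 °C, 5% CO2; viability by CellTiter-Glo luminescence, normalized to controls.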

Structure (SMILES)	cytotoxicity at 10 µM [%]
Cn1c(CC(=O)O)c(Sc2ccccc2)c2ccccc21	4.35
CC(=O)N1CCC(N2CCN3C(=O)N(c4ccccc4)C[C@H]3C2)CC1	1.35
COc1cccc(CNc2c(O)c(=O)c2=O)c1	5.78
COc1ccc(C)cc1NC(=O)Nc1cnc(O)nc1O	-3.79
CC1=C(c2ccc(F)cc2)S(=O)(=O)N=C1N1CCc2ccccc21	-1.29
COCC(O)CN1CCC(=O)N(CC(=O)C(C)(C)C)Cc2ccccc21 (configuration not stated)	6.31
CC(C)CC(=O)N1CC(=O)N(CCc2ccccc2)CC(O)C1 (configuration not stated)	-6.4
CCOC(=O)N1CC(=O)N(Cc2cccc(OC)c2OC)CC(O)C1 (configuration not stated)	-3.66
O=C(Cc1csc(-c2ccccc2F)n1)NCc1cccc(C(=O)O)c1	-5.48
O=C(c1ccccc1F)N1CCN(c2ccc(-n3cccn3)nn2)CC1	-18.3
O=S(=O)(C1CC1)N1CCC(Cn2cccn2)CC1	-8.29
O=S(=O)(c1ccccc1Br)N1CCC2(CC1)OCCS2	-1.86
O=C1COc2ccc(Br)cc2CN1CC1CC1	-3.46
COCCN(Cc1ccoc1)S(=O)(=O)c1ccc(F)c(C)c1	-7.15
c1coc(CN2CC[C@@H]3O[C@@H](COCc4ccncc4)CC[C@@H]32)c1	-155
COCC1COCCC12CCN(C(=O)Cc1ccc(F)cc1)CC2 (configuration not stated)	1.68
Cc1ccc(S(=O)(=O)N2Cc3c(CN(C)C)nn(C)c3C2)cc1	2.32
O=C1CCCN1CC1CN(C(=O)C2CCOCC2)Cc2nccn2C1 (configuration not stated)	3.33
O=C(O)C1CCN(C(=O)Cn2ccc3c(Cl)cccc32)CC1	-3.91
CC(C)NC(=O)c1sccc1N(C)S(=O)(=O)c1ccc(Cl)cc1	9.22
Cc1nc(CN2C(=O)C[C@@H]3[C@@H]2CCN3C(=O)C2CCOCC2)cs1	-10.8
CC(=O)c1cccc(S(=O)(=O)NCCNC(=O)c2snnc2C)c1	-0.302
CCn1nccc1CN(C)c1nc(N)nc2c1nc(C)n2C	-4.83

Structure (SMILES)	cytotoxicity at 10 µM [%]
CSCc1cccc(S(=O)(=O)NCCO)c1	-0.138
CCOc1ccc2oc(-c3cnn(C)c3C)c(O)c(=O)c2c1	7.72
Cc1noc(C)c1C(=O)N[C@@H]1CC[C@@H](Oc2ccccc2)[C@@H]1O	0.395
CS(=O)(=O)N1CCCCC1c1ccc(Nc2cnccn2)nc1 (configuration not stated)	6.39
CN(C)C(=O)c1c[nH]nc1-c1ccc(CNC(=O)c2cnccn2)cc1	-0.56
Cc1nc(Nc2ncccn2)cc(C2CCCN2C)n1 (configuration not stated)	-16.5
CN(C)C(=O)CN1CCC(c2cncc(-c3cccc(Cl)c3)n2)CC1	-33.3
Cc1cc2c(=O)n3c(nc2s1)CCN(C(=O)c1ccn(C)n1)CC3	-9.68
Cc1cc(N)cc(C2CN(Cc3cc[nH]n3)CCO2)n1 (configuration not stated)	-29.1
Cc1nc(NC2CCCC2)cc(C2CCN2C(=O)c2cnn(C)c2)n1 (configuration not stated)	8.89
O=S1(=O)NC2(CCCN(Cc3ccc(F)cc3)C2)COc2ccccc21 (configuration not stated)	7.63
CC(C)(C)C(O)CN1CCN(Cc2ccc(C#N)cc2)CC1 (configuration not stated)	-8.88
CCC(=O)N1CCN(C(=O)NCc2c(C)cc(C)cc2C)CC1	6.12
CCn1nnnc1-c1cccc(NC(=O)CCn2cc(C)cn2)c1	1.66
CC(NC1(CNS(C)(=O)=O)CCOCC1)c1ccccc1 (configuration not stated)	6.72
Cc1nc(C(C)NC(=O)NCc2nccn2CC(C)C)cs1 (configuration not stated)	-20.7
Clc1snnc1CN(Cc1cccs1)C1CC1	-8.78
CSCC(=O)N1CCOC(c2nc(C(C)(C)C)n[nH]2)C1 (configuration not stated)	-9.58
Cc1ccc(CNC(=O)COc2ccc3c(c2)OCC3O)cc1 (configuration not stated)	-5.67
Cc1ccccc1Cn1cnc2oc(C)c(C(=O)O)c2c1=O	-1.49
COc1ccc(Br)cc1CC(=O)Nc1cc(C)n[nH]1	-0.405
O=C(Nc1cccnc1-n1cncn1)C1CCC1	-4.32
CN(C(=O)NCC1(CN2CCOCC2)CCCCC1)C1CC1	-1.91

Structure (SMILES)	cytotoxicity at 10 µM [%]
Cn1cc(-c2nc(CN3CCOC(Cn4cccn4)C3)cs2)cn1 (configuration not stated)	-4.04
Cc1ccc(C(=O)Nc2cnn(CC(=O)NC3CCCC3)c2)c(=O)[nH]1	-4.09
COCC(=O)N(C)Cc1ccc(F)c(F)c1	-140
CCCc1n[nH]c(C2CN(C(=O)CCn3cc(C)cn3)CCO2)n1 (configuration not stated)	10.3
Cc1ccc(NC(C)C(=O)NCc2cccs2)cc1Cl (configuration not stated)	-2.27
COc1c(C2CCCN2C(=O)c2cnn(C)c2C2CC2)c(C)nn1C (configuration not stated)	-2.43
Cc1ccccc1S(=O)(=O)CCOC(C)C	0.456
Cc1cnn(CCCNC(=O)C2CCCCN2Cc2ccncc2)c1 (configuration not stated)	-7.85
Cc1cnn(CCCNC(=O)C2CCCCN2Cc2cccnc2)c1 (configuration not stated)	-8.97
Cn1cc(CNc2ccc(F)c(N3CCCS3(=O)=O)c2)cn1	-12.8
CN(CCN1CCOCC1)C(=O)C1(c2ccc(F)cc2F)CCC1	-6.68
Cc1ccc(OC(C)CNC(=O)c2c[nH]nn2)cc1 (configuration not stated)	-0.0422
C[C@@H]1CN(Cc2ccccc2)CCN1C(=O)NCc1nccs1	-142
FC(F)(F)c1ccnc(N2CCCN(C3CCOCC3)CC2)c1	-7.49
CCN(C(=O)CN1CCCC1c1ccc(OC)cc1)c1ccccc1C (configuration not stated)	0.623
NS(=O)(=O)CCNC(=O)c1cc2cccc(F)c2o1	2.46
COc1ccccc1CC(C)(C)NC(=O)CN(C)C(C)C	3.04
CCOCC1CCN(C(=O)c2sc(C)cc2OC(F)F)CC1	7.95
CCN1CCN(C(=O)C(C)SC)CC1 (configuration not stated)	11.4
CCOc1cc(C(=O)O)cc(-c2ccccc2)c1OC	-9.88
Cc1cc(C)nc(NC2CCOC3(CCCC3)C2)n1 (configuration not stated)	7.93
CN(C)C(=O)c1cccc(NC(=O)N2CCCC(C(F)(F)F)C2)c1 (configuration not stated)	6.37
COCCCN1CCCN(C(C)C(=O)Nc2ccnn2C(C)C)CC1 (configuration not stated)	-8.8

Structure (SMILES)	cytotoxicity at 10 µM [%]
CC(NCC1=Cc2cc(Cl)ccc2OC1)c1nnc2n1CCCC2 (configuration not stated)	-11.4
Cc1cc(CN2CCc3nn(C)c(=O)cc3C2)on1	-8.17
Cc1nn(C)c(N(C)C)c1CNCC(O)COc1ccc(F)cc1 (configuration not stated)	0.769
CCOCCN1CCN(Cc2nnc(C3CC3)o2)CC1CC (configuration not stated)	-5.67
CC(C)C1CN(C(=O)c2ccc(C(N)=O)cc2)CCS1 (configuration not stated)	-4.03
Cn1cc(CCNC(=O)NC2CCS(=O)(=O)C2)cn1 (configuration not stated)	-12.9
Cc1nn(C)c(C)c1C1CCCN1C(=O)c1ccc(Cl)o1 (configuration not stated)	-5.15
Cn1ccnc1CN1C[C@@H](CN2CCCC2)[C@@H](CO)C1	4.34
Cc1cc2ccccc2n1CCC(=O)NCCCc1nnc(N)s1	19.6
c1cc(CN2CCC(Cc3noc(C4CC4)n3)CC2)c2c(c1)OCO2	7.69
O=C(COCc1ccccc1)N1CCCC(OCc2cccnc2)C1 (configuration not stated)	-2.65
Cc1ccc(OC2(C(=O)O)CCN(C(=O)c3cccs3)CC2)cn1	0.92
CC(=O)c1cc(CC(=O)NCc2cccc(F)c2F)cs1	2.95
CN(Cc1cnc(N)nc1)C(=O)c1coc(COc2cccc(F)c2)n1	0.998
CC(C)n1ccnc1C1CCCN(c2cncc(N(C)C)n2)C1 (configuration not stated)	10.1
CSCCCNc1nccc(-c2cc(C(=O)O)ccn2)n1	3.49
CCN(Cc1nc(COC)no1)Cc1cc2ccc(F)cc2[nH]c1=O	2.03
CCn1c(C)cc(C(=O)N2C[C@@H](C(=O)O)[C@H](c3ccccc3C)C2)c1C	-7.71
CCn1c(CC2CCN(S(=O)(=O)N3CCCCC3)CC2)nn(C)c1=O	1.58
Cc1cccnc1C(Nc1nccc(C2CCCC2)n1)C1CC1 (configuration not stated)	-121
O=C1CCC2(CCNCC2)CN1Cc1nncn1CCc1ccccc1	-10.1
CN(C)C(=O)N1CCN(Cc2nc3ccccc3[nH]2)[C@H]2CS(=O)(=O)C[C@H]21	-150
COc1ccc([C@@H]2CN(C(=O)CCC(F)(F)F)C[C@H]2NC(C)=O)cc1	2.12

Structure (SMILES)	cytotoxicity at 10 µM [%]
CC(=O)N1CCN(CC2CCOc3ccccc3C2)CC1 (configuration not stated)	7.68
Cc1ccc2cc(CNCCCN3CCOCC3)c(=O)[nH]c2c1	-0.336
CN(Cc1ccc(F)cc1)[C@@H]1CN(C(=O)c2cccs2)C[C@H]1O	3.92
CC(=O)Nc1nc(CN2CCCCC2Cn2cncn2)cs1 (configuration not stated)	1.12
CCN(CCCNCc1c(C)nn(C)c1N(C)C)S(C)(=O)=O	-6.89
CC(O)CN1CCC(CNCc2ccccc2C(F)(F)F)CC1 (configuration not stated)	-9.27
Cc1cc(C(=O)NCc2ccc(N3CCCC(C(N)=O)C3)cc2)no1 (configuration not stated)	-3.37
CC(Cc1ccco1)NC(=O)Nc1cnn(CC(N)=O)c1 (configuration not stated)	7.82
O=C(NCCn1ccnc1)NCC(c1ccco1)N1CCCCC1 (configuration not stated)	3.44
CCN(CC)CC1CN(CCc2ccccc2)Cc2nccn2C1 (configuration not stated)	-9.61
CCN(CC)Cc1cn2c(n1)CN(C1CCOC1)CC2 (configuration not stated)	4.12
O=C1CC[C@H]2[C@H](CCN2c2ncc(F)cn2)N1c1cccnc1	0.864
COCC(=O)N1CCC2(CC1)COCCN2CCN(C)C	-3.28
CN(C)CC(=O)N1CC2(CCN(C(=O)Nc3ccccc3)C2)C1	4.17
Cc1ccc(CN2CC[C@H]3OCC[C@@]3(C(=O)N3CCCO3)C2)o1	8.83
CN1CCN(C(=O)NC2CC2)Cc2cccnc21	-2.96
O=C(c1cnccn1)N1CCOCC2(CCN(C3CCOCC3)C2)C1 (configuration not stated)	-7.94
COc1cc(N2C[C@H]3CN(C(=O)c4cccnc4)C[C@H]3C2)ncn1	-141
c1ccc(CN2CCc3ncnc(C4CC4)c3CC2)cc1	-156
Cc1c(Cl)cccc1S(=O)(=O)N1C[C@H]2CC[C@@H](C1)N(C)C2=O	3.42
